{"source": "ChEMBL document CHEMBL5260806", "about": "“Hydrogen peroxide activated quinone methide precursors with enhanced DNA cross-linking capability and cytotoxicity towards cancer cells” (Eur J Med Chem, 2017)", "key": {"[1]": {"test_system": "Malme-3M", "assay": "Anticancer activity against human Malme-3M cells assessed as cell growth inhibition at 10 uM incubated for 48 hrs by sulforhodamine B assay", "type": "functional", "conditions": "read-out: GI", "in_short": "(§1)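 NCI DTP 60-cell-line screen run at National Cancer Institute. Cells grown in RPMI 1640 with 5% fetal bovine serum and 2 mM L-glutamine, seeded at 5,000–40,000 cells/well depending on doubling time. Single-dose screen at 10 µM gives growth percentage; dose-response series gives GI50.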"}, "[2]": {"test_system": "SR", "assay": "Anticancer activity against human SR cells assessed as cell growth inhibition incubated for 48 hrs by sulforhodamine B assay", "type": "functional"}, "[3]": {"test_system": "DU-145", "assay": "Anticancer activity against human DU-145 cells assessed as cell growth inhibition at 10 uM incubated for 48 hrs by sulforhodamine B assay", "type": "functional", "conditions": "read-out: GI", "in_short": "(§2)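 NCI-60 screen: cell lines grown in RPMI 1640 with 5% FBS and 2 mM L-glutamine, plated in 96-well plates at 5,000–40,000 cells/well depending on doubling time. Each line has one single-dose arm at 10 µM and one dose-response arm giving GI50.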"}, "[4]": {"test_system": "SK-MEL-5", "assay": "Anticancer activity against human SK-MEL-5 cells assessed as cell growth inhibition at 10 uM incubated for 48 hrs by sulforhodamine B assay", "type": "functional", "conditions": "read-out: GI", "in_short": "as §1"}, "[5]": {"test_system": "COLO 205", "assay": "Anticancer activity against human COLO 205 cells assessed as cell growth inhibition at 10 uM incubated for 48 hrs by sulforhodamine B assay", "type": "functional", "conditions": "read-out: GI", "in_short": "as §2"}, "[6]": {"test_system": "A498", "assay": "Anticancer activity against human A498 cells assessed inhibition of cell growth after 48 hrs by CellTiter-Glo luminescent assay", "type": "functional, cell-based", "conditions": "A498, 48 h", "in_short": "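Human tumour cells kept in RPMI 1640 with 5% FBS and 2 mM L-glutamine, seeded at 5,000–10,000 cells/well and left 2–3 h at 37°C, 5% CO2. Drugs taken from 20 mM DMSO stocks, serially halved ten times in DMSO, then added at 1:100 dilution. Cells exposed for 48 h at 37°C. Viability read by CellTiter-Glo luminescence after 10 min at room temperature.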"}, "[7]": {"test_system": "ACHN", "assay": "Anticancer activity against human ACHN cells assessed inhibition of cell growth after 48 hrs by CellTiter-Glo luminescent assay", "type": "functional, cell-based", "in_short": "(§3)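 Renal lines grown in RPMI 1640 with 5% FBS and 2 mM L-glutamine, plated at 5,000–10,000 cells/well in 384-well plates and held 2–3 h at 37 °C, 5% CO2. Compounds were made as 20 mM DMSO stocks, given as ten 2-fold serial dilutions diluted 1:100 into cells, and incubated 48 h. Read-out was CellTiter-Glo luminescence after 10 min at room temperature.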"}, "[8]": {"test_system": "UO-31", "assay": "Anticancer activity against human UO-31 cells assessed as cell growth inhibition incubated for 48 hrs by sulforhodamine B assay", "type": "functional"}, "[9]": {"test_system": "MDA-MB-468", "assay": "Anticancer activity against human MDA-MB-468 cells assessed as cell growth inhibition at 10 uM incubated for 48 hrs by sulforhodamine B assay", "type": "functional", "conditions": "read-out: GI", "in_short": "as §1"}, "[10]": {"test_system": "SW-620", "assay": "Anticancer activity against human SW620 cells assessed as cell growth inhibition incubated for 48 hrs by sulforhodamine B assay", "type": "functional"}, "[11]": {"test_system": "IGROV-1", "assay": "Anticancer activity against human IGROV-1 cells assessed as cell growth inhibition at 10 uM incubated for 48 hrs by sulforhodamine B assay", "type": "functional", "conditions": "read-out: GI", "in_short": "as §2"}, "[12]": {"test_system": "786-0", "assay": "Anticancer activity against human 786-0 cells assessed inhibition of cell growth after 48 hrs by CellTiter-Glo luminescent assay", "type": "functional, cell-based", "conditions": "786-0, 48 h", "in_short": "as §3"}, "[13]": {"test_system": "SF-295", "assay": "Anticancer activity against human SF-295 cells assessed as cell growth inhibition incubated for 48 hrs by sulforhodamine B assay", "type": "functional", "in_short": "as §1"}, "[14]": {"test_system": "NCI/ADR-RES", "assay": "Anticancer activity against human NCI/ADR-RES cells assessed as cell growth inhibition at 10 uM incubated for 48 hrs by sulforhodamine B assay", "type": "functional", "conditions": "read-out: GI", "in_short": "as §1"}, "[15]": {"test_system": "CCRF-CEM", "assay": "Anticancer activity against human CCRF-CEM cells assessed as cell growth inhibition incubated for 48 hrs by sulforhodamine B assay", "type": "functional", "in_short": "as §2"}, "[16]": {"test_system": "CAKI-1", "assay": "Anticancer activity against human CAKI-1 cells assessed as cell growth inhibition at 10 uM incubated for 48 hrs by sulforhodamine B assay", "type": "functional", "conditions": "read-out: GI", "in_short": "as §2"}, "[17]": {"test_system": "A498", "assay": "Anticancer activity against human A498 cells assessed as cell growth inhibition incubated for 48 hrs by sulforhodamine B assay", "type": "functional", "in_short": "as §2"}, "[18]": {"test_system": "HOP-92", "assay": "Anticancer activity against human HOP-92 cells assessed as cell growth inhibition at 10 uM incubated for 48 hrs by sulforhodamine B assay", "type": "functional", "conditions": "read-out: GI", "in_short": "as §2"}, "[19]": {"test_system": "EKVX", "assay": "Anticancer activity against human EKVX cells assessed as cell growth inhibition incubated for 48 hrs by sulforhodamine B assay", "type": "functional", "in_short": "as §2"}, "[20]": {"test_system": "Hs-578T", "assay": "Anticancer activity against human Hs-578T cells assessed as cell growth inhibition at 10 uM incubated for 48 hrs by sulforhodamine B assay", "type": "functional", "conditions": "read-out: GI", "in_short": "as §2"}, "[21]": {"test_system": "OVCAR-5", "assay": "Anticancer activity against human OVCAR-5 cells assessed as cell growth inhibition incubated for 48 hrs by sulforhodamine B assay", "type": "functional", "in_short": "as §1"}, "[22]": {"test_system": "T47D", "assay": "Anticancer activity against human T47D cells assessed as cell growth inhibition at 10 uM incubated for 48 hrs by sulforhodamine B assay", "type": "functional", "conditions": "read-out: GI"}, "[23]": {"test_system": "SR", "assay": "Anticancer activity against human SR cells assessed as cell growth inhibition at 10 uM incubated for 48 hrs by sulforhodamine B assay", "type": "functional", "conditions": "read-out: GI"}, "[24]": {"test_system": "UO-31", "assay": "Anticancer activity against human UO-31 cells assessed as cell growth inhibition at 10 uM incubated for 48 hrs by sulforhodamine B assay", "type": "functional", "conditions": "read-out: GI"}, "[25]": {"test_system": "MDA-MB-468", "assay": "Anticancer activity against human MDA-MB-468 cells assessed as cell growth inhibition incubated for 48 hrs by sulforhodamine B assay", "type": "functional", "in_short": "as §1"}, "[26]": {"test_system": "Hs-578T", "assay": "Anticancer activity against human Hs-578T cells assessed as cell growth inhibition incubated for 48 hrs by sulforhodamine B assay", "type": "functional", "in_short": "as §2"}, "[27]": {"test_system": "K562", "assay": "Anticancer activity against human K562 cells assessed as cell growth inhibition at 10 uM incubated for 48 hrs by sulforhodamine B assay", "type": "functional", "conditions": "read-out: GI", "in_short": "as §2"}, "[28]": {"test_system": "HL-60", "assay": "Anticancer activity against human HL-60 cells assessed as cell growth inhibition incubated for 48 hrs by sulforhodamine B assay", "type": "functional", "in_short": "as §2"}, "[29]": {"test_system": "RPMI-8226", "assay": "Anticancer activity against human RPMI-8226 cells assessed as cell growth inhibition incubated for 48 hrs by sulforhodamine B assay", "type": "functional", "in_short": "as §1"}, "[30]": {"test_system": "NCI-H322M", "assay": "Anticancer activity against human NCI-H322M cells assessed as cell growth inhibition at 10 uM incubated for 48 hrs by sulforhodamine B assay", "type": "functional", "conditions": "read-out: GI", "in_short": "as §1"}, "[31]": {"test_system": "HCC 2998", "assay": "Anticancer activity against human HCC 2998 cells assessed as cell growth inhibition at 10 uM incubated for 48 hrs by sulforhodamine B assay", "type": "functional", "conditions": "read-out: GI", "in_short": "as §2"}, "[32]": {"test_system": "HOP-62", "assay": "Anticancer activity against human HOP-62 cells assessed as cell growth inhibition incubated for 48 hrs by sulforhodamine B assay", "type": "functional", "in_short": "as §2"}, "[33]": {"test_system": "DNA", "assay": "Potentiation of H2O2 induced [32P]-labeled 49-mer oligonucleotide duplex DNA 25 (unknown origin) interstrand cross-linking at pH 8 in phosphate buffer solution assessed as rate constant and measured for 24 hrs by PAGE analysis", "type": "functional"}, "[34]": {"test_system": "ACHN", "assay": "Anticancer activity against human ACHN cells assessed as cell growth inhibition at 10 uM incubated for 48 hrs by sulforhodamine B assay", "type": "functional", "conditions": "read-out: GI", "in_short": "as §2"}, "[35]": {"test_system": "NCI-H460", "assay": "Anticancer activity against human NCI-H460 cells assessed as cell growth inhibition incubated for 48 hrs by sulforhodamine B assay", "type": "functional", "in_short": "as §1"}}}
{"smiles": "COc1cc(CBr)c(B2OC(C)(C)C(C)(C)O2)c(CBr)c1", "values": [{"measurement": "inhibition of growth at 10 µM", "setting": "[1]", "value": "< 50", "unit": "%"}, {"measurement": "GI50", "setting": "[2]", "value": 2, "unit": "µM"}, {"measurement": "inhibition of growth at 10 µM", "setting": "[3]", "value": "< 50", "unit": "%"}, {"measurement": "inhibition of growth at 10 µM", "setting": "[4]", "value": "< 50", "unit": "%"}, {"measurement": "inhibition of growth at 10 µM", "setting": "[5]", "value": "< 50", "unit": "%"}, {"measurement": "IC50", "setting": "[6]", "value": 18.1, "unit": "µM"}, {"measurement": "IC50", "setting": "[7]", "value": 20, "unit": "µM"}, {"measurement": "GI50", "setting": "[8]", "value": 2, "unit": "µM"}, {"measurement": "inhibition of growth at 10 µM", "setting": "[9]", "value": "< 50", "unit": "%"}, {"measurement": "GI50", "setting": "[10]", "value": 2, "unit": "µM"}, {"measurement": "inhibition of growth at 10 µM", "setting": "[11]", "value": "< 50", "unit": "%"}, {"measurement": "IC50", "setting": "[12]", "value": 10.8, "unit": "µM"}, {"measurement": "GI50", "setting": "[13]", "value": 2, "unit": "µM"}, {"measurement": "inhibition of growth at 10 µM", "setting": "[14]", "value": "< 50", "unit": "%"}, {"measurement": "GI50", "setting": "[15]", "value": 2, "unit": "µM"}, {"measurement": "inhibition of growth at 10 µM", "setting": "[16]", "value": "< 50", "unit": "%"}, {"measurement": "GI50", "setting": "[17]", "value": 2, "unit": "µM"}, {"measurement": "inhibition of growth at 10 µM", "setting": "[18]", "value": "< 50", "unit": "%"}, {"measurement": "GI50", "setting": "[19]", "value": 2, "unit": "µM"}, {"measurement": "inhibition of growth at 10 µM", "setting": "[20]", "value": "< 50", "unit": "%"}, {"measurement": "GI50", "setting": "[21]", "value": 2, "unit": "µM"}, {"measurement": "inhibition of growth at 10 µM", "setting": "[22]", "value": "< 50", "unit": "%"}, {"measurement": "inhibition of growth at 10 µM", "setting": "[23]", "value": "< 50", "unit": "%"}, {"measurement": "inhibition of growth at 10 µM", "setting": "[24]", "value": "< 50", "unit": "%"}, {"measurement": "GI50", "setting": "[25]", "value": 2, "unit": "µM"}, {"measurement": "GI50", "setting": "[26]", "value": 2, "unit": "µM"}, {"measurement": "inhibition of growth at 10 µM", "setting": "[27]", "value": "< 50", "unit": "%"}, {"measurement": "GI50", "setting": "[28]", "value": 2, "unit": "µM"}, {"measurement": "GI50", "setting": "[29]", "value": 2, "unit": "µM"}, {"measurement": "inhibition of growth at 10 µM", "setting": "[30]", "value": "< 50", "unit": "%"}, {"measurement": "inhibition of growth at 10 µM", "setting": "[31]", "value": "< 50", "unit": "%"}, {"measurement": "GI50", "setting": "[32]", "value": 2, "unit": "µM"}, {"measurement": "Ka", "setting": "[33]", "value": 0.000237, "unit": "s⁻¹"}, {"measurement": "inhibition of growth at 10 µM", "setting": "[34]", "value": "< 50", "unit": "%"}, {"measurement": "GI50", "setting": "[35]", "value": 2, "unit": "µM"}]}
